Activity calls are given as the source filed them. No cut-off for these calls is given here.
Tests used:
[1] = Cytotoxicity against human UACC62 cells; assay type: cell-based; settings: UACC-62 cells
[2] = target: T1, DNA topoisomerase 1 (Homo sapiens) (UniProt P11387); assay: Inhibition of human recombinant topoisomerase 1-mediated DNA cleavage after 30 mins
T1 sequence (whole entry): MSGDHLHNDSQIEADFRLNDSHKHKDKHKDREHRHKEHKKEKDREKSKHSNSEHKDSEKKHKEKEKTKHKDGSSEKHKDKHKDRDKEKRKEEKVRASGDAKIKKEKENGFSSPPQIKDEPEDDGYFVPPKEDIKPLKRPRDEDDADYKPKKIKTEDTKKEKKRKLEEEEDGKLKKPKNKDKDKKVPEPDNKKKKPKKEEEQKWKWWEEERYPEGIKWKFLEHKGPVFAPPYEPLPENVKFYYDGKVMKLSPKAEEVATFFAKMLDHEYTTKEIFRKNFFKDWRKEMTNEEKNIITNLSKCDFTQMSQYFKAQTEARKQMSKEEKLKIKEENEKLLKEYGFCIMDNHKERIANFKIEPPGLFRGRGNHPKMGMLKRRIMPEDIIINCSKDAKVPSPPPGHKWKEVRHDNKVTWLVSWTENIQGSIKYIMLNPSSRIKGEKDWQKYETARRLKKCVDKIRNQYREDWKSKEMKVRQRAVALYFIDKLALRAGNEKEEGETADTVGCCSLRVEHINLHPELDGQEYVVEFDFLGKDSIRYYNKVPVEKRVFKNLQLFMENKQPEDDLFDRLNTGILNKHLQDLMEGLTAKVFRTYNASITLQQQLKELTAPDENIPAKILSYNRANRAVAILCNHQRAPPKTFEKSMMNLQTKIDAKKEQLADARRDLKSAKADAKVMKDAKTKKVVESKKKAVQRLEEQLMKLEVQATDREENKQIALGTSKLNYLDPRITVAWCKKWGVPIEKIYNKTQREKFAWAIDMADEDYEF
How it was run: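 Human recombinant Top1 purified from baculovirus. Substrate: 161 bp PvuII/HindIII fragment of pBluescript SK(−), 3′-end labeled at the HindIII site by Klenow fill-in with [α-32P]-dGTP. About 50,000 dpm per reaction, incubated with Top1 plus drug for 30 min at 22 °C. Stopped with SDS (0.5% final). Run on denaturing 16% polyacrylamide/7 M urea gels and phosphorimaged. Cleavage scored semi-quantitatively (+ scale) against the parent indenoisoquinoline.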

[3] = Cytotoxicity against human HOP62 cells; assay type: cell-based; settings: HOP-62 cells
[4] = Cytotoxicity against human OVCAR-3 cells; assay type: cell-based
[5] = Cytotoxicity against human HCT116 cells; assay type: cell-based; settings: HCT-116 cells
SF-268 = assay: Cytotoxicity against human SF268 cells; assay type: functional
[6] = Cytotoxicity against human DU145 cells; assay type: cell-based; settings: DU-145 cells
[7] = Cytotoxicity against human SN12C cells; assay type: cell-based
[8] = Cytotoxicity against human […] cells; assay type: cell-based

Row | Activity [2] | SMILES | GI50 [1] [µM] | GI50 [3] [µM] | GI50 [4] [µM] | GI50 [5] [µM] | GI50 (SF-268) [µM] | GI50 [6] [µM] | GI50 [7] [µM] | GI50 [8] [µM]
1 | inactive | NCCCCCCCCCCn1c2c(c3ccccc3c1=O)C(=O)c1ccccc1-2 | 13.8 | 4.79 | 10.7 | 2.75 | 1.82 | 3.47 | 3.31 | 11.7
2 |  | NCCCn1c2c(c3ccccc3c1=O)C(=O)c1ccccc1-2 | 0.26 | 0.2 | 1.38 | 0.18 | 0.25 | 0.22 | 0.16 | 0.78
3 | inactive | Nn1c2c(c3ccccc3c1=O)C(=O)c1ccccc1-2 | > 50.1 | 24.5 | > 50.1 | > 50.1 | 28.2 | > 50.1 | > 50.1 | > 50.1
4 |  | COc1cc2c3c(n(CCCNCCCNCCCN)c(=O)c2cc1OC)-c1cc2c(cc1C3=O)OCO2 | 44 |  | 0.88 | 43 |  | > 100 | 33 | 68
5 |  | NCCCCn1c2c(c3ccccc3c1=O)C(=O)c1ccccc1-2 | 0.05 | 0.08 | 0.52 | 0.1 | 0.1 | 0.01 | 0.04 | 0.84
6 | inactive | O=C1c2ccccc2-c2c1c1ccccc1c(=O)n2CCc1ccccn1 | 27.5 | 21.4 | > 100 |  | 17.4 | 74.1 | 77.6 | 5.13
7 | inactive | CC(C)(C)OC(=O)NCCCCCCCCCCn1c2c(c3ccccc3c1=O)C(=O)c1ccccc1-2 | 43.6 | 28.8 | > 100 | 60.3 | 42.7 | 97.7 | > 100 | > 100
8 |  | COc1cc2c3c(n(CCCNCCNCCN)c(=O)c2cc1OC)-c1cc2c(cc1C3=O)OCO2 | 2.6 | 2.8 | 1.7 | 0.9 |  | 1.2 | 2.5 | 2.7
9 |  | CC(C)(C)OC(=O)NCCCCCCCCCn1c2c(c3ccccc3c1=O)C(=O)c1ccccc1-2 | 17.4 | 24.5 | 28.8 |  | 17.8 | > 100 | 77.6 | > 100
10 |  | NCCCCCCCCCCCCn1c2c(c3ccccc3c1=O)C(=O)c1ccccc1-2 | 14.8 | 17 | 17.8 |  | 18.2 | 19.1 | 13.5 | 19.5
11 | inactive | CC(C)(C)OC(=O)NCCCCCCCn1c2c(c3ccccc3c1=O)C(=O)c1ccccc1-2 | 20 |  | 33.9 | 17.4 | 20.9 | 31.6 | 74.1 | 81.3
12 | inactive | CC(C)(C)OC(=O)NCCCCCCCCn1c2c(c3ccccc3c1=O)C(=O)c1ccccc1-2 | 15.5 | 10.7 |  | 25.7 | 8.71 | > 50.1 | > 50.1 | > 50.1
13 |  | CC(C)(C)OC(=O)NCCCCCCCCCCCn1c2c(c3ccccc3c1=O)C(=O)c1ccccc1-2 | 24 | 20.9 | 70.8 | 35.5 | 29.5 | 91.2 | > 100 | > 100
14 | inactive | NCCCCCCCCCn1c2c(c3ccccc3c1=O)C(=O)c1ccccc1-2 | 9.33 | 6.76 | 9.55 | 6.46 | 9.77 | 6.03 | 8.51 | 9.55
15 |  | O=C1c2ccccc2-c2c1c1ccccc1c(=O)n2Cc1cccnc1 | 8.71 | 7.59 | 13.8 |  | 6.76 | 13.8 | 13.8 | 42.7
16 |  | CC[C@@]1(O)C(=O)OCc2c1cc1n(c2=O)Cc2cc3ccccc3nc2-1 [CAMPTOTHECIN] |  |  |  |  | 0.01 |  |  | 0.04
17 |  | NCCCCCCn1c2c(c3ccccc3c1=O)C(=O)c1ccccc1-2 | 1.62 | 1.29 | 2 | 0.912 | 1.23 | 0.603 | 1.32 | 2.04
18 |  | CC(C)(C)OC(=O)NCCCCCCCCCCCCn1c2c(c3ccccc3c1=O)C(=O)c1ccccc1-2 | 27.5 | 32.4 | > 100 | > 100 | 20.4 | 91.2 | > 100 | > 100
19 |  | COc1cc2c3c(n(C)c(=O)c2cc1OC)-c1cc2c(cc1C3=O)OCO2 |  |  |  |  |  |  |  | 96
20 | inactive | NCCCCCCCn1c2c(c3ccccc3c1=O)C(=O)c1ccccc1-2 | 2 | 1.2 | 1.7 | 1.26 | 1.78 | 0.832 | 1.66 | 2.24
21 | inactive | O=C1c2ccccc2-c2c1c1ccccc1c(=O)n2Cc1ccccn1 | 10.7 | 11.2 | 13.8 |  | 12.3 | 13.5 | 28.2 | 3.09
22 | inactive | NCCCCCn1c2c(c3ccccc3c1=O)C(=O)c1ccccc1-2 | 1.35 | 0.288 | 0.708 | 0.2 | 0.871 | 0.347 | 0.398 | 1.35
23 |  | COc1cc2c3c(n(CCCNCCCNCCN)c(=O)c2cc1OC)-c1cc2c(cc1C3=O)OCO2 | 37 |  | 20 | 23 |  | 52 | 20 | 38
24 |  | NCCCCCCCCCCCn1c2c(c3ccccc3c1=O)C(=O)c1ccccc1-2 | 1.7 | 2.19 | 2.09 | 1.91 | 2.04 | 4.57 | 2 | 11
25 |  | COc1cc2c3c(n(CCCNCCNCCCN)c(=O)c2cc1OC)-c1cc2c(cc1C3=O)OCO2 | 1.9 | 2.9 | 8.1 | 1.3 |  | 4.6 | 1.7 | 3.4
26 |  | NCCn1c2c(c3ccccc3c1=O)C(=O)c1ccccc1-2 | 0.92 | 0.62 | 0.71 | 0.27 | 0.21 | 0.76 | 0.49 | 0.92
27 | inactive | O=C1c2ccccc2-c2c1c1ccccc1c(=O)n2CCc1cccnc1 | 89.1 | 28.8 | > 100 |  | 27.5 | 81.3 | > 100 | 4.57
28 |  | NCCCCCCCCn1c2c(c3ccccc3c1=O)C(=O)c1ccccc1-2 | 3.8 | 2.14 | 3.47 | 1.66 | 2.82 | 3.39 | 3.47 | 5.62

Reference: ChEMBL document CHEMBL1147131, “Investigation of the lactam side chain length necessary for optimal indenoisoquinoline topoisomerase I inhibition and cytotoxicity in human cancer cell cultures” (J Med Chem, 2007)
